A short description of test [1]: Compound was tested for the concentration which causes a doubling of the thrombin clotting time of human plasma. Format: functional. The gist of the method: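 Human plasma thrombin clotting time measured across inhibitor concentrations (μM). Coagulation time (sec) fitted to y = a + b·x^c, a being the uninhibited clotting time and b, c shape/location parameters. Value taken as the concentration that doubles the clotting time (IC200).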

In test [2] the target is Prothrombin (Homo sapiens, UniProt P00734). Description: Inhibitory activity against thrombin.
The nature of test [3]: Inhibitory activity against trypsin/plasmin/factor Xa.

For orientation: Ki means the dissociation constant of the complex between target and ligand, obtained from inhibition or displacement. As to `Cc1cc(NS(=O)(=O)c2ccccc2)cc(OCCCCCN=C(N)N)c1`, in test [1], the IC200 was 188 µM. In addition, the results for the Ki in test [2] and in test [3] were 6.4 µM and above 500 µM, respectively.

Compound `Cc1cc(NS(=O)(=O)c2ccccc2)cc(OCCCCCCN)c1` yielded an IC200 in test [1] above 250 µM. The Ki in test [2] was 9 µM; in test [3], above 500 µM.

`Cc1cc(NS(=O)(=O)c2ccccc2)cc(OCCCN=C(N)N)c1` returned an IC200 in test [1] of 10 µM. Also, the results for the Ki in test [2] and in test [3] were 0.63 µM and above 500 µM, respectively.

For the compound `Cc1cc(NS(=O)(=O)c2ccccc2)cc(OCCCCN)c1`, the IC200 in test [1] came to 179 µM. For the same compound, the Ki in test [2] is 6.5 µM; in test [3] it was above 500 µM.

In the case of `Cc1cc(NS(=O)(=O)c2ccccc2)cc(OCCN)c1`, the IC200 in test [1] was above 250 µM. Moreover, the Ki is 240 µM in test [2] and above 500 µM in test [3].

`Cc1cc(NS(=O)(=O)c2ccccc2)cc(OCCNc2ccncc2)c1` gave an IC200 in test [1] of 0.29 µM. For the same compound, the Ki is 0.023 µM in test [2] and above 500 µM in test [3].

In test [1], `Cc1cc(NS(=O)(=O)c2ccccc2)cc(OCCCN)c1` showed an IC200 above 250 µM. For the same compound, the Ki in test [2] is 170 µM; in test [3], above 500 µM.

In the case of `Cc1cc(NS(=O)(=O)c2ccccc2)cc(OCCCCCCN=C(N)N)c1`, the IC200 in test [1] was 237 µM. Further, the values for the Ki in test [2] and in test [3] were 7 µM and above 500 µM, respectively.

Regarding `Cc1cc(NS(=O)(=O)c2ccccc2)cc(OCCCCN=C(N)N)c1`, the IC200 in test [1] was 10 µM. Also, the values for the Ki in test [2] and in test [3] were 0.18 µM and above 500 µM, respectively.

`Cc1cc(NS(=O)(=O)c2ccccc2)cc(OCCCCCN)c1`: in test [1], the IC200 is above 250 µM. In addition, the Ki was 9.9 µM in test [2] and above 500 µM in test [3].

On to `O=S(=O)(Nc1cccc(OCCNc2ccncc2)c1)c1ccccc1`, for which, in test [1], the IC200 came to 2.3 µM. In addition, the Ki in test [3] was above 500 µM.

Take `Cc1cc(NS(=O)(=O)c2ccccc2)cc(OCCN=C(N)N)c1`: the IC200 in test [1] turned out to be 38 µM. Besides, the Ki was 2 µM in test [2] and above 500 µM in test [3].

These data come from ChEMBL document CHEMBL1130854, “Diarylsulfonamides as selective, non-peptidic thrombin inhibitors” (Bioorg Med Chem Lett, 1998).
